Test results published in PubChem BioAssay AID651748 (Johns Hopkins Ion Channel Center, 2012).
Activity calls are given as the source filed them.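 Rule for the calls: active = a fitted dose response curve plus choline uptake above 120% of control at 33.3 µM; inactive = the rest.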

Biological target: High affinity choline transporter 1 (Homo sapiens) (UniProt Q9GZV3)
Experiment: CHT activators enhancing choline uptake, dose response, orthogonal assay for CHT activator project, cell-based, 3H-choline uptake, radioactive, HEK293 CHT LV-AA (AID 651748)
Outline: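 Assay system: CHT LV-AA-expressing HEK293 cells; Medium: HEPES-buffered HBSS, pH 7.4; Reagent: 3H-choline, 50 nM total choline with 10% tritiated; Incubation: 15 min compound pre-incubation then 15 min choline uptake, both 37 °C; Signal: tritium scintillation counting.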

Chain of High affinity choline transporter 1 (Homo sapiens) (Q9GZV3 whole entry, looked up): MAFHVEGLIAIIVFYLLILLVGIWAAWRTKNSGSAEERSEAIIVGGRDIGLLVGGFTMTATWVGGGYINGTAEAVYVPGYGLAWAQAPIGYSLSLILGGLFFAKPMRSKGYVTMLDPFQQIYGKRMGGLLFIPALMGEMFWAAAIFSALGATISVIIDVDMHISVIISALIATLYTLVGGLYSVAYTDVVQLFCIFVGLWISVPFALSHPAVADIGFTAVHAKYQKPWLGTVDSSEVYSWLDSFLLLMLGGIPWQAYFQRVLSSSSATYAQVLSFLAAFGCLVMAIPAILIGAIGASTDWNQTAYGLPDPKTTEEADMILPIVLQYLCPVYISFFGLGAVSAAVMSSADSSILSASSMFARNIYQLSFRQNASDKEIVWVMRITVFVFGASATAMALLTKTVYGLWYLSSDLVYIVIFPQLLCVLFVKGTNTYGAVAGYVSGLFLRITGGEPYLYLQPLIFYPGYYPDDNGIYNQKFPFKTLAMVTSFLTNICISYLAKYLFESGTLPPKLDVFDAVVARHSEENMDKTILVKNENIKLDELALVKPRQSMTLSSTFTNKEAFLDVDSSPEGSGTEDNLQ

SMILES: O=C(c1cccc(C(F)(F)F)c1)C1CCCN(Cc2cccn2-c2ncccn2)C1 (centres undefined)
- outcome: inactive

SMILES: Cc1cccc(NCc2nc3ccccc3n2CCOc2ccccc2)c1
- outcome: inactive

SMILES: Cc1ccc(NCc2nc3ccccc3n2CCOc2ccccc2)cc1
- outcome: inactive

SMILES: COc1ccccc1NCc1nc2ccccc2n1CCOc1ccccc1
- outcome: inactive

SMILES: CC(C)CN1CCN(Cc2cccn2-c2ccc(Cl)cn2)CC1CCO (centres undefined)
- outcome: inactive

SMILES: COc1ccc(NCc2nc3ccccc3n2CCOc2ccccc2Cl)cc1
- outcome: inactive

SMILES: Fc1ccc(NCc2nc3ccccc3n2CCOc2ccccc2)cc1
- outcome: inactive

SMILES: c1ccc(NCc2nc3ccccc3n2CCOc2ccccc2)cc1
- outcome: inactive

SMILES: Clc1ccc(NCc2nc3ccccc3n2CCOc2ccccc2)cc1
- outcome: inactive

SMILES: O=C1N(Cc2cccc(Cl)c2)C[C@@H]2C[C@@H](c3cccn3-c3ccccn3)N3CCC[C@@]123
- outcome: inactive

SMILES: Cc1ccccc1NCc1nc2ccccc2n1CCOc1ccccc1
- outcome: inactive

SMILES: COc1ccc(NCc2nc3ccccc3n2CCOc2ccccc2)cc1
- outcome: inactive

SMILES: CCOc1ccc(NCc2nc3ccccc3n2CCOc2ccccc2)cc1
- outcome: inactive

SMILES: Brc1ccc(NCc2nc3ccccc3n2CCOc2ccccc2)cc1
- outcome: inactive
